From ChEMBL document CHEMBL2040779, “Multidentate (18)F-polypegylated styrylpyridines as imaging agents for Aβ plaques in cerebral amyloid angiopathy (CAA)” (J Med Chem, 2011)
Activity calls are given as the source filed them. The rule behind the calls is not given here.

Experiments:
Muscle tissue [1] = assay: Biodistribution in ICR mouse muscle at 925 KBq, iv after 30 mins by gamma counting; type: ADME, organism-based; conditions: in vivo, 0.5 h
Outline: (§1)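 The ¹⁸F tracer was given iv to normal ICR mice (n = 6 per time point). Animals were killed by cardiac excision under isoflurane at 2 or 30 min. Organs were removed, weighed and γ-counted. %dose/g was calculated against counts of a 100-fold diluted aliquot of the injectate (1% of initial dose), counted at the same time.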

Kidney [2] = assay: Biodistribution in ICR mouse kidney at 925 KBq, iv after 2 mins by gamma counting; type: ADME, organism-based; conditions: in vivo; outline: as §1
Kidney [3] = assay: Biodistribution in ICR mouse kidney at 925 KBq, iv after 30 mins by gamma counting; type: ADME, organism-based; conditions: in vivo, 0.5 h; outline: as §1
Liver [4] = assay: Biodistribution in ICR mouse liver at 925 KBq, iv after 30 mins by gamma counting; type: ADME, organism-based; conditions: in vivo, 0.5 h; outline: as §1
Blood [5] = assay: Biodistribution in ICR mouse blood at 925 KBq, iv after 30 mins by gamma counting; type: ADME, organism-based; conditions: in vivo, 0.5 h; outline: as §1
Bone [6] = assay: Biodistribution in ICR mouse bone at 925 KBq, iv after 2 mins by gamma counting; type: ADME, organism-based, Bone element; conditions: in vivo; outline: as §1
Brain [7] = assay: Biodistribution in ICR mouse brain at 925 KBq, iv after 2 mins by gamma counting; type: ADME, organism-based; conditions: in vivo; outline: as §1
Muscle tissue [8] = assay: Biodistribution in ICR mouse muscle at 925 KBq, iv after 2 mins by gamma counting; type: ADME, organism-based; conditions: in vivo; outline: as §1
Bone [9] = assay: Biodistribution in ICR mouse bone at 925 KBq, iv after 30 mins by gamma counting; type: ADME, organism-based, Bone element; conditions: in vivo, 0.5 h; outline: as §1
Liver [10] = assay: Biodistribution in ICR mouse liver at 925 KBq, iv after 2 mins by gamma counting; type: ADME, organism-based; conditions: in vivo; outline: as §1
Blood [11] = assay: Biodistribution in ICR mouse blood at 925 KBq, iv after 2 mins by gamma counting; type: ADME, organism-based; conditions: in vivo; outline: as §1
Brain [12] = assay: Biodistribution in ICR mouse brain at 925 KBq, iv after 30 mins by gamma counting; type: ADME, organism-based; conditions: in vivo, 0.5 h; outline: as §1
[13] = molecular target: T1, Amyloid-beta precursor protein (Homo sapiens, UniProt P05067); assay: Binding affinity to amyloid-beta plaque in parenchymal region of normal human brain after 1 hr; type: tissue-based; conditions: tested as the 18F-labelled form
Outline: (§2)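 Post-mortem occipital sections (20 μm) from frozen brains of confirmed CAA, AD and control subjects. The ¹⁸F-labelled tracer was applied in 40% ethanol for 1 h. Sections were washed twice for 2 min in saturated Li₂CO₃/40% ethanol, once for 2 min in 40% ethanol, then rinsed 30 s in water. Dried sections were exposed to film for 12−18 h and the images digitized.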

[14] = molecular target: T1, Amyloid-beta precursor protein; assay: Binding affinity to amyloid-beta plaque in parenchymal region of alzheimer's disease patient brain after 1 hr; conditions: tested as the 18F-labelled form; outline: as §2
[15] = molecular target: T1, Amyloid-beta precursor protein; assay: Binding affinity to amyloid-beta plaque in cerebral blood vessels of alzheimer's disease patient cerebral amyloid angiopathy region of brain after 1 hr; type: tissue-based; conditions: tested as the 18F-labelled form; outline: as §2
[16] = molecular target: T1, Amyloid-beta precursor protein; assay: Binding affinity to amyloid-beta plaque in cerebral blood vessels of normal human cerebral amyloid angiopathy region of brain after 1 hr; type: tissue-based; conditions: tested as the 18F-labelled form; outline: as §2
[17] = molecular target: T1, Amyloid-beta precursor protein; assay: Displacement of [18F]-amyvid from amyloid-beta aggregates in alzheimer's disease patient brain homogenates after 1 hr; type: tissue-based
Outline: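 Competition binding in post-mortem AD brain tissue homogenates against [¹⁸F]5 bound to Aβ aggregates. Results are expressed as inhibition constants (Ki, nM).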

[18] = molecular target: T1, Amyloid-beta precursor protein; assay: Binding affinity to amyloid-beta plaque in cerebral blood vessels of alzheimer's disease patient cerebral amyloid angiopathy region of brain after 1 hr by autoradiography; type: tissue-based; conditions: tested as the 18F-labelled form; outline: as §2
[19] = molecular target: T1, Amyloid-beta precursor protein; assay: Binding affinity to amyloid-beta plaque in cerebral blood vessels of alzheimer's disease patient cerebral amyloid angiopathy region of brain after 1 hr by thioflavin S staining; type: tissue-based; conditions: tested as the 18F-labelled form
Outline: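 Adjacent brain sections were fixed 1 h in 10% neutral buffered formalin. Staining was with 0.025% thioflavin S in 40% ethanol for 3−5 min, then differentiation in 50% ethanol. Sections were viewed by fluorescence microscopy.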

T1 sequence (P05067 whole entry): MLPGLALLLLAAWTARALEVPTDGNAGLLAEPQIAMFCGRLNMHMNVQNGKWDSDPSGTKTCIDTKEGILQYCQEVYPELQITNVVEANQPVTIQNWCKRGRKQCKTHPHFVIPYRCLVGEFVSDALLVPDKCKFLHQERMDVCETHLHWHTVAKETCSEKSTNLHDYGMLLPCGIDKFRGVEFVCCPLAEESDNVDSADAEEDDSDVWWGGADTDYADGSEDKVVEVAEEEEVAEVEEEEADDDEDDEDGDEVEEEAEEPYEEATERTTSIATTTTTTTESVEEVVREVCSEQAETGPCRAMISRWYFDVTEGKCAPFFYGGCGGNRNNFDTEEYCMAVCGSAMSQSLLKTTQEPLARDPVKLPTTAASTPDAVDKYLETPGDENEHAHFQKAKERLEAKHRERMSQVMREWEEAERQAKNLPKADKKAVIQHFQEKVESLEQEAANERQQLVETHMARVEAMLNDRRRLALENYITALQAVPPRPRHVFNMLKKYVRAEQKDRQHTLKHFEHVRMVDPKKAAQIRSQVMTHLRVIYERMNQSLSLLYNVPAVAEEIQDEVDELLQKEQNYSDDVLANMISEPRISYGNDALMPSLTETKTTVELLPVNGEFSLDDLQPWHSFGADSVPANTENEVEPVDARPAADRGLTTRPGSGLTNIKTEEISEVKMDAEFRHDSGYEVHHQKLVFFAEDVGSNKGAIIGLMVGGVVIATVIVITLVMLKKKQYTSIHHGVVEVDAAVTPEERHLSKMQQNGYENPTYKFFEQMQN

Row | SMILES | Drug uptake (Muscle tissue [1]) | Drug uptake (Kidney [2]) | Drug uptake (Kidney [3]) | Drug uptake (Liver [4]) | Drug uptake (Blood [5]) | Drug uptake (Bone [6]) | Drug uptake (Brain [7]) | Drug uptake (Muscle tissue [8]) | Drug uptake (Bone [9]) | Drug uptake (Liver [10]) | Drug uptake (Blood [11]) | Drug uptake (Brain [12]) | Ki [17] | further results
1 | CNc1ccc(/C=C/c2ccc(OCCOCCOCCOCCOCCOCC(COCCOCCOCCOCCOCCOc3ccc(/C=C/c4ccc(NC)cc4)cn3)OCC[18F])nc2)cc1 | 1.62 % ID/g | 14.9 % ID/g | 13.4 % ID/g | 20 % ID/g | 1.32 % ID/g | 1.64 % ID/g | 0.4 % ID/g | 1.3 % ID/g | 1.8 % ID/g | 33.5 % ID/g | 2.55 % ID/g | 0.34 % ID/g |  | 
2 | CNc1ccc(/C=C/c2ccc(OCCOCCOCCOCCOCC(COCCOCCOCCOCCOc3ccc(/C=C/c4ccc(NC)cc4)cn3)OCC[18F])nc2)cc1 | 1.21 % ID/g | 8.13 % ID/g | 9.36 % ID/g | 21.4 % ID/g | 1.54 % ID/g | 1.3 % ID/g | 0.4 % ID/g | 0.82 % ID/g | 2.34 % ID/g | 21.2 % ID/g | 4.77 % ID/g | 0.4 % ID/g |  | 
3 | CNc1ccc(/C=C/c2ccc(OCCOCCOCCF)nc2)cc1 |  |  |  |  |  |  |  |  |  |  |  |  |  | Activity [13]: inactive; Activity [14]: Active; Activity [15]: Active; Activity [16]: inactive
4 | CNc1ccc(/C=C/c2ccc(OCCOCCOCCOCCn3cc(COCC(COCCOCCOCCF)(COCc4cn(CCOCCOCCOCCOc5ccc(/C=C/c6ccc(NC)cc6)cn5)nn4)COCc4cn(CCOCCOCCOCCOc5ccc(/C=C/c6ccc(NC)cc6)cn5)nn4)nn3)nc2)cc1 |  |  |  |  |  |  |  |  |  |  |  |  | 468 nM | 
5 | CNc1ccc(/C=C/c2ccc(OCCOCCOCCOCCOCCOCCOCC(COCCOCCOCCOCCOCCOCCOc3ccc(/C=C/c4ccc(NC)cc4)cn3)OCC[18F])nc2)cc1 | 1.29 % ID/g | 13.7 % ID/g | 11.7 % ID/g | 16 % ID/g | 1.4 % ID/g | 1.06 % ID/g | 0.29 % ID/g | 0.65 % ID/g | 1.36 % ID/g | 30.2 % ID/g | 3.12 % ID/g | 0.38 % ID/g |  | 
6 | CNc1ccc(-c2nc3ccc(O)cc3s2)cc1[18F] [FLUTEMETAMOL F 18] |  |  |  |  |  |  |  |  |  |  |  |  | 0.74 nM | 
7 | CNc1ccc(/C=C/c2ccc(OCCOCCOCCOCCOCC(COCCOCCOCCOCCOc3ccc(/C=C/c4ccc(NC)cc4)cn3)OCCF)nc2)cc1 |  |  |  |  |  |  |  |  |  |  |  |  | 3.24 nM | Activity [13]: inactive; Activity [18]: Active; Activity [14]: Active; Activity [19]: Active; Activity [15]: Active; Activity [16]: inactive
8 | CNc1ccc(/C=C/c2ccc(OCCOCCOCCOCCOCCOCCOCC(COCCOCCOCCOCCOCCOCCOc3ccc(/C=C/c4ccc(NC)cc4)cn3)OCCF)nc2)cc1 |  |  |  |  |  |  |  |  |  |  |  |  | 3.86 nM | 
9 | CNc1ccc(/C=C/c2ccc(OCCOCCOCC[18F])nc2)cc1 [FLORBETAPIR F 18] | 1.78 % ID/g | 10.9 % ID/g | 6.31 % ID/g | 12.9 % ID/g | 2.8 % ID/g | 1.43 % ID/g | 7.77 % ID/g | 1.06 % ID/g | 1.22 % ID/g | 21.5 % ID/g | 3.14 % ID/g | 1.59 % ID/g |  | 
10 | CNc1ccc(/C=C/c2ccc(OCCOCCOCC[18F])cc2)cc1 [FLORBETABEN F18] |  |  |  |  |  |  |  |  |  |  |  |  | 2.22 nM | 
11 | CNc1ccc(/C=C/c2ccc(OCCOCCOCCOCCOCCOCC(COCCOCCOCCOCCOCCOc3ccc(/C=C/c4ccc(NC)cc4)cn3)OCCF)nc2)cc1 |  |  |  |  |  |  |  |  |  |  |  |  | 7.71 nM | 
12 | CNc1ccc(/C=C/c2ccc(OCCOCCOCCOCCNC(=O)CN(CC(=O)NCCOCCOCCOCCOc3ccc(/C=C/c4ccc(NC)cc4)cn3)C(=O)COCCOCCOCCF)nc2)cc1 |  |  |  |  |  |  |  |  |  |  |  |  | 71.2 nM | 
13 | CN(C(=O)OC(C)(C)C)c1ccc(/C=C/c2ccc(OCCOCCOCCOCCOCC(COCCOCCOCCOCCOc3ccc(/C=C/c4ccc(N(C)C(=O)OC(C)(C)C)cc4)cn3)OCCF)nc2)cc1 |  |  |  |  |  |  |  |  |  |  |  |  | > 1000 nM | 
